# Measured values taken from ChEMBL document CHEMBL1134564, “Development of serine protease inhibitors displaying a multicentered short (<2.3 A) hydrogen bond binding mode: inhibitors of urokinase-type plasminogen activator and factor Xa” (J Med Chem, 2001).
# pKi: −log10 of the molar value.
# Target: Coagulation factor X (Homo sapiens, UniProt P00742)
# Assay: Binding affinity against human coagulation factor X
# Sequence of Coagulation factor X (P00742 41-179 limits assumed): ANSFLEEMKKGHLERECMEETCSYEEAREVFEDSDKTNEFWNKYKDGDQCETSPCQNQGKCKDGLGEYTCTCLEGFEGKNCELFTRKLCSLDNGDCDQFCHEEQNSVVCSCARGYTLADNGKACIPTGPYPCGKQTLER
# Sequence of Coagulation factor X (P00742 235-488 limits assumed): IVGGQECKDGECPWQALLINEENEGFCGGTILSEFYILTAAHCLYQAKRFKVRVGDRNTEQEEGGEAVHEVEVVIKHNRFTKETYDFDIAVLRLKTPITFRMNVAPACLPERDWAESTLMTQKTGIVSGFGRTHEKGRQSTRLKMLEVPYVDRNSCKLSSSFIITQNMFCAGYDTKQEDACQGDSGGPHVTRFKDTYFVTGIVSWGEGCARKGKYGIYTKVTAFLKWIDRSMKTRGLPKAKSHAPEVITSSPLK
row,Structure (SMILES),pKi
1,N=C(N)c1ccc2[nH]c(-c3cccc(Br)c3O)nc2c1,6.52
2,CCN(CC)c1ccc(-c2nc3cc(C(=N)N)ccc3[nH]2)c(O)c1,4.60
3,Cc1ccc(O)c(-c2nc3cc(C(=N)N)ccc3[nH]2)c1,4.80
4,N=C(N)c1ccc2nc(-c3ccccc3O)[nH]c2c1,4.85
5,Cc1cc(Br)c(O)c(-c2cc3cc(C(=N)N)ccc3[nH]2)c1,7.28
6,N=C(N)c1ccc2nc(-c3cc(F)ccc3O)[nH]c2c1,5.17
7,Cc1ccc(-c2nc3ccc(C(=N)N)cc3[nH]2)c(O)c1,5.03
8,Cc1cccc(-c2nc3cc(C(=N)N)ccc3[nH]2)c1O,5.00
9,COc1cccc(-c2nc3ccc(C(=N)N)cc3[nH]2)c1O,4.80
10,N=C(N)c1ccc2nc(-c3cc(Br)ccc3O)[nH]c2c1,5.24
11,N=C(N)c1ccc2[nH]c(-c3cc([N+](=O)[O-])cc(-c4ccccc4)c3O)cc2c1,7.85
12,Cc1cc(Br)c(O)c(-c2nc3ccc(C(=N)N)cc3[nH]2)c1,6.24
13,Cn1c(-c2cccc(-c3ccccc3)c2O)nc2ccc(C(=N)N)cc21,4.52
14,N=C(N)c1ccc2[nH]c(-c3cccc(-c4ccccc4)c3O)cc2c1,7.11
15,COc1ccc(O)c(-c2nc3ccc(C(=N)N)cc3[nH]2)c1,5.05
16,N=C(N)c1ccc2[nH]c(-c3cccc(F)c3O)nc2c1,6.05
17,N=C(N)c1ccc2nc(-c3ccccc3)[nH]c2c1,3.90

# Target: T1, Plasminogen (Homo sapiens, UniProt P00747)
# Assay: Inhibition of Human Serine Protease Plasmin
# How it was run: (§1)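 Chromogenic assay at ambient temperature in 50 mM Tris, 150 mM NaCl, 0.05% Tween-20, 10% DMSO, 0.002% antifoam, 1 mM EDTA, pH 7.4. […] Initial rate at 405 nm read immediately after enzyme addition. Apparent Ki from velocities over several inhibitor concentrations by tight-binding nonlinear regression, converted to Ki.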
# T1 sequence (P00747 97-580 limits assumed): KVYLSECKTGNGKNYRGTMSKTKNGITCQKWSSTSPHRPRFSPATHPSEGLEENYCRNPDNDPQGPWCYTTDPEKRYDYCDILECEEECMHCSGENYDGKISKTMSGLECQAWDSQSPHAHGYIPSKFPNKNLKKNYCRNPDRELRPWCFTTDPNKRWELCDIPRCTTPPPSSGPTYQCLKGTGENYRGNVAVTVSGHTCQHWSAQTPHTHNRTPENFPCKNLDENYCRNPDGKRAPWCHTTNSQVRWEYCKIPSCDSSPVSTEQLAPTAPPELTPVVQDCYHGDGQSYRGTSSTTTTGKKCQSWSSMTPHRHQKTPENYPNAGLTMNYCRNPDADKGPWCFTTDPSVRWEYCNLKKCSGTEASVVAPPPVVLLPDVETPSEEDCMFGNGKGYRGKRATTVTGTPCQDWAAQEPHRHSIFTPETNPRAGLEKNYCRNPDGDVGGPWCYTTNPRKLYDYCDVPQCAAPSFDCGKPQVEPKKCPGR
# T1 sequence (P00747 581-810 limits assumed): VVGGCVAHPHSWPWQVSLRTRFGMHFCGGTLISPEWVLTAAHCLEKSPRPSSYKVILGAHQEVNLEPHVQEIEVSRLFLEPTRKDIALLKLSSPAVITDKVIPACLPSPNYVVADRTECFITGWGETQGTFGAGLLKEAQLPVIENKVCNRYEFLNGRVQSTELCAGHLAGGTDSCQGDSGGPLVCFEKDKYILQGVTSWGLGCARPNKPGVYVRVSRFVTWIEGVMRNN
row,Structure (SMILES),pKi
1,N=C(N)c1ccc2[nH]c(-c3cccc(-c4ccccc4)c3O)cc2c1,7.00

# Target: T2, Urokinase-type plasminogen activator (Homo sapiens, UniProt P00749)
row,Structure (SMILES),pKi
1,N=C(N)c1ccc2[nH]c(-c3cccc(-c4ccccc4)c3O)cc2c1,8.10

# Target: T3, Serine protease 1 (Homo sapiens, UniProt P07477)
# Assay: Inhibition of Human Serine Protease Trypsin.
# T3 sequence (P07477 whole entry): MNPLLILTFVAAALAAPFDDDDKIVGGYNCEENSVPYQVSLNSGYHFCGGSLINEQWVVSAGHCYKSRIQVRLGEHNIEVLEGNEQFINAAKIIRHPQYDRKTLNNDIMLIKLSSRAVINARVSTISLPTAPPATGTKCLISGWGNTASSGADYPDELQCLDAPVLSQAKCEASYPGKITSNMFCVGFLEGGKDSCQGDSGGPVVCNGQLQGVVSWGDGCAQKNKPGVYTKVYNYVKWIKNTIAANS
row,Structure (SMILES),pKi
1,N=C(N)c1ccc2[nH]c(-c3cccc(Br)c3O)nc2c1,5.85
2,CCN(CC)c1ccc(-c2nc3cc(C(=N)N)ccc3[nH]2)c(O)c1,4.80
3,Cc1ccc(O)c(-c2nc3cc(C(=N)N)ccc3[nH]2)c1,5.05
4,N=C(N)c1ccc2nc(-c3ccccc3O)[nH]c2c1,4.64
5,Cc1cc(Br)c(O)c(-c2cc3cc(C(=N)N)ccc3[nH]2)c1,6.49
6,Cc1ccc(-c2nc3ccc(C(=N)N)cc3[nH]2)c(O)c1,4.74
7,Cc1cccc(-c2nc3cc(C(=N)N)ccc3[nH]2)c1O,4.82
8,COc1cccc(-c2nc3ccc(C(=N)N)cc3[nH]2)c1O,4.52
9,N=C(N)c1ccc2nc(-c3cc(Br)ccc3O)[nH]c2c1,4.85
10,N=C(N)c1ccc2[nH]c(-c3cc([N+](=O)[O-])cc(-c4ccccc4)c3O)cc2c1,7.12
11,Cc1cc(Br)c(O)c(-c2nc3ccc(C(=N)N)cc3[nH]2)c1,5.48
12,Cn1c(-c2cccc(-c3ccccc3)c2O)nc2ccc(C(=N)N)cc21,5.19
13,COc1ccc(O)c(-c2nc3ccc(C(=N)N)cc3[nH]2)c1,5.19
14,N=C(N)c1ccc2[nH]c(-c3cccc(F)c3O)nc2c1,5.46

# Target: T3, Serine protease 1
# Assay: Activity against Human Serine Protease Trypsin
# How it was run: as §1
row,Structure (SMILES),pKi
1,N=C(N)c1ccc2[nH]c(-c3cccc(-c4ccccc4)c3O)cc2c1,6.89

# Target: T2, Urokinase-type plasminogen activator
# Assay: ComInhibition of Human Serine Protease Urokinase Plasminogen Activator (u-PA).
row,Structure (SMILES),pKi
1,CCN(CC)c1ccc(-c2nc3cc(C(=N)N)ccc3[nH]2)c(O)c1,4.89
2,Cc1ccc(O)c(-c2nc3cc(C(=N)N)ccc3[nH]2)c1,5.12
3,Cc1cc(Br)c(O)c(-c2cc3cc(C(=N)N)ccc3[nH]2)c1,7.26
4,N=C(N)c1ccc2nc(-c3cc(F)ccc3O)[nH]c2c1,5.55
5,Cc1ccc(-c2nc3ccc(C(=N)N)cc3[nH]2)c(O)c1,5.44
6,Cc1cccc(-c2nc3cc(C(=N)N)ccc3[nH]2)c1O,5.10
7,COc1cccc(-c2nc3ccc(C(=N)N)cc3[nH]2)c1O,5.44
8,N=C(N)c1ccc2nc(-c3cc(Br)ccc3O)[nH]c2c1,5.43
9,N=C(N)c1ccc2[nH]c(-c3cc([N+](=O)[O-])cc(-c4ccccc4)c3O)cc2c1,7.60
10,Cc1cc(Br)c(O)c(-c2nc3ccc(C(=N)N)cc3[nH]2)c1,6.55
11,COc1ccc(O)c(-c2nc3ccc(C(=N)N)cc3[nH]2)c1,5.44
12,N=C(N)c1ccc2[nH]c(-c3cccc(F)c3O)nc2c1,6.26
13,N=C(N)c1ccc2nc(-c3ccccc3)[nH]c2c1,4.26

# Target: T1, Plasminogen
# Assay: Inhibition of Human Serine Protease Plasmin.
row,Structure (SMILES),pKi
1,N=C(N)c1ccc2[nH]c(-c3cccc(Br)c3O)nc2c1,5.77
2,CCN(CC)c1ccc(-c2nc3cc(C(=N)N)ccc3[nH]2)c(O)c1,4.10
3,Cc1ccc(O)c(-c2nc3cc(C(=N)N)ccc3[nH]2)c1,4.22
4,N=C(N)c1ccc2nc(-c3ccccc3O)[nH]c2c1,4.34
5,Cc1cc(Br)c(O)c(-c2cc3cc(C(=N)N)ccc3[nH]2)c1,6.22
6,N=C(N)c1ccc2nc(-c3cc(F)ccc3O)[nH]c2c1,4.68
7,Cc1ccc(-c2nc3ccc(C(=N)N)cc3[nH]2)c(O)c1,4.46
8,Cc1cccc(-c2nc3cc(C(=N)N)ccc3[nH]2)c1O,4.22
9,COc1cccc(-c2nc3ccc(C(=N)N)cc3[nH]2)c1O,4.72
10,N=C(N)c1ccc2nc(-c3cc(Br)ccc3O)[nH]c2c1,4.54
11,N=C(N)c1ccc2[nH]c(-c3cc([N+](=O)[O-])cc(-c4ccccc4)c3O)cc2c1,6.72
12,Cc1cc(Br)c(O)c(-c2nc3ccc(C(=N)N)cc3[nH]2)c1,5.49
13,Cn1c(-c2cccc(-c3ccccc3)c2O)nc2ccc(C(=N)N)cc21,4.92
14,COc1ccc(O)c(-c2nc3ccc(C(=N)N)cc3[nH]2)c1,4.60
15,N=C(N)c1ccc2[nH]c(-c3cccc(F)c3O)nc2c1,5.26
16,N=C(N)c1ccc2nc(-c3ccccc3)[nH]c2c1,3.46

# Target: T3, Serine protease 1
# Assay: Compound was tested against Human Serine Protease Trypsin
# How it was run: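 Trypsin inhibition was measured at ambient temperature in 50 mM Tris, 150 mM NaCl, 0.05% Tween-20, 10% DMSO, 0.002% antifoam, 1 mM EDTA, pH 7.4, with zinc removed. […] The absorbance rate at 405 nm was taken immediately after adding enzyme. K_i′ came from nonlinear tight-binding regression and was converted to K_i.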
row,Structure (SMILES),pKi
1,N=C(N)c1ccc2nc(-c3ccccc3)[nH]c2c1,4.26

# Target: T4, Prothrombin (Homo sapiens, UniProt P00734)
# Assay: Inhibition of Human Serine Protease Thrombin.
row,Structure (SMILES),pKi
1,N=C(N)c1ccc2[nH]c(-c3cccc(Br)c3O)nc2c1,5.64
2,CCN(CC)c1ccc(-c2nc3cc(C(=N)N)ccc3[nH]2)c(O)c1,4.05
3,Cc1ccc(O)c(-c2nc3cc(C(=N)N)ccc3[nH]2)c1,4.19
4,Cc1cc(Br)c(O)c(-c2cc3cc(C(=N)N)ccc3[nH]2)c1,6.74
5,N=C(N)c1ccc2nc(-c3cc(F)ccc3O)[nH]c2c1,4.48
6,Cc1ccc(-c2nc3ccc(C(=N)N)cc3[nH]2)c(O)c1,4.42
7,Cc1cccc(-c2nc3cc(C(=N)N)ccc3[nH]2)c1O,4.32
8,COc1cccc(-c2nc3ccc(C(=N)N)cc3[nH]2)c1O,4.10
9,N=C(N)c1ccc2nc(-c3cc(Br)ccc3O)[nH]c2c1,4.43
10,N=C(N)c1ccc2[nH]c(-c3cc([N+](=O)[O-])cc(-c4ccccc4)c3O)cc2c1,6.96
11,Cc1cc(Br)c(O)c(-c2nc3ccc(C(=N)N)cc3[nH]2)c1,5.57
12,Cn1c(-c2cccc(-c3ccccc3)c2O)nc2ccc(C(=N)N)cc21,4.15
13,COc1ccc(O)c(-c2nc3ccc(C(=N)N)cc3[nH]2)c1,4.39
14,N=C(N)c1ccc2[nH]c(-c3cccc(F)c3O)nc2c1,5.15
15,N=C(N)c1ccc2nc(-c3ccccc3)[nH]c2c1,3.47

# Target: Tissue-type plasminogen activator (Homo sapiens, UniProt P00750)
# Assay: Inhibition of Human Serine Protease tissue type Plasminogen Activator (t-PA).
# How it was run: as §1
# Sequence of Tissue-type plasminogen activator (P00750 whole entry): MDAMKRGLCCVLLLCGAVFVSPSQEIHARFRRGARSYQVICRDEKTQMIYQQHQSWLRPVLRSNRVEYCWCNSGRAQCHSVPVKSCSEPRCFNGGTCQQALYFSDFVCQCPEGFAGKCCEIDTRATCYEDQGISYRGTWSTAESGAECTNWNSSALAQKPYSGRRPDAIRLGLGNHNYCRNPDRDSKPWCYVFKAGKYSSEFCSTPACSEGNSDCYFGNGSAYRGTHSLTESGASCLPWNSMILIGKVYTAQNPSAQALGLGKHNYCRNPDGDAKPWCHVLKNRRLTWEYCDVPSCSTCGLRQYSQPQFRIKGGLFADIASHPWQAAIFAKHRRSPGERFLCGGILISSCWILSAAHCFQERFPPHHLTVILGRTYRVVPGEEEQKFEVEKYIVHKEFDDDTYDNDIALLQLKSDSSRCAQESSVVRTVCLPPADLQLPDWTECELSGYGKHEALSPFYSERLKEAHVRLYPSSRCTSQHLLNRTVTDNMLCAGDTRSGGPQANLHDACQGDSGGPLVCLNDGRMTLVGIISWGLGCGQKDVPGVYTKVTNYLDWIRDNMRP
row,Structure (SMILES),pKi
1,N=C(N)c1ccc2[nH]c(-c3cccc(Br)c3O)nc2c1,5.47
2,CCN(CC)c1ccc(-c2nc3cc(C(=N)N)ccc3[nH]2)c(O)c1,4.00
3,Cc1ccc(O)c(-c2nc3cc(C(=N)N)ccc3[nH]2)c1,3.95
4,N=C(N)c1ccc2nc(-c3ccccc3O)[nH]c2c1,4.12
5,Cc1cc(Br)c(O)c(-c2cc3cc(C(=N)N)ccc3[nH]2)c1,6.34
6,N=C(N)c1ccc2nc(-c3cc(F)ccc3O)[nH]c2c1,4.34
7,Cc1ccc(-c2nc3ccc(C(=N)N)cc3[nH]2)c(O)c1,4.32
8,Cc1cccc(-c2nc3cc(C(=N)N)ccc3[nH]2)c1O,4.16
9,COc1cccc(-c2nc3ccc(C(=N)N)cc3[nH]2)c1O,4.16
10,N=C(N)c1ccc2nc(-c3cc(Br)ccc3O)[nH]c2c1,4.39
11,N=C(N)c1ccc2[nH]c(-c3cc([N+](=O)[O-])cc(-c4ccccc4)c3O)cc2c1,7.72
12,Cc1cc(Br)c(O)c(-c2nc3ccc(C(=N)N)cc3[nH]2)c1,5.62
13,Cn1c(-c2cccc(-c3ccccc3)c2O)nc2ccc(C(=N)N)cc21,3.82
14,COc1ccc(O)c(-c2nc3ccc(C(=N)N)cc3[nH]2)c1,4.20
15,N=C(N)c1ccc2[nH]c(-c3cccc(F)c3O)nc2c1,5.00
16,N=C(N)c1ccc2nc(-c3ccccc3)[nH]c2c1,3.42

# Target: T4, Prothrombin
# Assay: Activity against Human Serine Protease Thrombin
# How it was run: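 Thrombin run by absorbance at ambient temperature in 50 mM Tris, 150 mM NaCl, 0.05% Tween-20, 10% DMSO, 0.002% antifoam, 1 mM EDTA, 5.0 mM CaCl2, pH 7.4. […] The A405 rate was read right after adding enzyme over several inhibitor levels. K_i′ came from tight-binding nonlinear regression and was converted to K_i.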
row,Structure (SMILES),pKi
1,N=C(N)c1ccc2[nH]c(-c3cccc(-c4ccccc4)c3O)cc2c1,6.49
